Experiments:
Conditions in all cases: stereoisomer not certain
OR4N2 = system: OR4N2
Procedure, shortened: (§1)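 Assay methods differ from source to source, frequently being transient luciferase assays in mammalian cell lines. For each receptor–molecule pair, the label responsive (active) applies when the original authors judged the measured signal statistically different from baseline, and non-responsive (inactive) applies otherwise.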

OR4N4C (Homo sapiens) = OR4N4C (Homo sapiens) (UniProt A0A096LPK9)
Procedure, shortened: as §1

OR4Q2 (Homo sapiens) = OR4Q2 (Homo sapiens) (UniProt P0C623)
Procedure, shortened: as §1

Sequence of OR4Q2 (Homo sapiens) (P0C623 as listed by the source): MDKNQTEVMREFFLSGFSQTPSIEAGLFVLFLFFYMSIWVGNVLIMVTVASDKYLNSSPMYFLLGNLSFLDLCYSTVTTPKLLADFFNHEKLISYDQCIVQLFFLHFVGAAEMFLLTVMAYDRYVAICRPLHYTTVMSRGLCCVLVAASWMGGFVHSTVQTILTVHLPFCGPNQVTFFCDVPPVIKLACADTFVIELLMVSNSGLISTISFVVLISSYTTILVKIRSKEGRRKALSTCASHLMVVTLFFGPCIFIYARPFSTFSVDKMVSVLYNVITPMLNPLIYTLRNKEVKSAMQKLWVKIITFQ
Sequence of OR4N4C (Homo sapiens) (A0A096LPK9 whole entry): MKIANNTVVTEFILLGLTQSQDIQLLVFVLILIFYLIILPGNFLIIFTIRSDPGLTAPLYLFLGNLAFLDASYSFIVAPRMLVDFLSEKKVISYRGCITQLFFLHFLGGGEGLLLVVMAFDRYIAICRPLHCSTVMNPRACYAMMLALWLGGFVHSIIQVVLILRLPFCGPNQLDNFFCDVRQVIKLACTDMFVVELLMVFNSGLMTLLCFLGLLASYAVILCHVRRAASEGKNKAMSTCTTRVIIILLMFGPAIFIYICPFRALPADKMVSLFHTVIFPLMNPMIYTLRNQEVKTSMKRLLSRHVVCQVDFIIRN
Sequence of OR4N2 (as listed by the source): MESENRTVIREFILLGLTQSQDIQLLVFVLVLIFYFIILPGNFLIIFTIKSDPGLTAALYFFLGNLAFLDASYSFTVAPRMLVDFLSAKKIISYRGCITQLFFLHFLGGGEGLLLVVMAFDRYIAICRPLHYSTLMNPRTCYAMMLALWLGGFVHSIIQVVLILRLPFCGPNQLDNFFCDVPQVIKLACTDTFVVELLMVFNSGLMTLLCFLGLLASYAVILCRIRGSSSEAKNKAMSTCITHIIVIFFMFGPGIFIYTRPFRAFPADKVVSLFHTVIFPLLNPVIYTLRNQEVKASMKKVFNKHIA

Compound | odorant receptor agonist call (OR4N2) | odorant receptor agonist call (OR4N4C (Homo sapiens)) | odorant receptor agonist call (OR4Q2 (Homo sapiens))
O=c1ccc2ccccc2o1 | inactive | – | –
CC1CCCCCCCCCCCCC(=O)C1 (stereo not given) | – | inactive | inactive
CC(=O)c1c(C)c([N+](=O)[O-])c(C(C)(C)C)c([N+](=O)[O-])c1C | – | inactive | inactive

Source: the M2OR odorant receptor database
